Test [1] addresses T1, Cyclin-dependent kinase 1 (Homo sapiens, UniProt P06493). Briefly: Inhibition of cyclin-dependent kinase 1 (CDK1) (Not active).
In test [2] the target is T1, Cyclin-dependent kinase 1. In words: Inhibitory activity against cyclin-dependent kinase 1 (CDK1) was determined.
Test [3] concerns the target Protein kinase C alpha type (Homo sapiens, UniProt P17252). In words: Inhibition of Protein kinase C alpha.
The nature of test [4]: Inhibition of human bladder carcinoma T24 cell proliferation. The format is functional, cell-based, T-24. The method in brief: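 T24 cells seeded 1.5 x 10^3/well, attached overnight (16-18h), washed with serum-free medium, exposed to serial drug dilutions 4-5 days (≥2-3 control divisions); duplicates per concentration. Fixed 3.3% glutaraldehyde, methylene blue 0.05% stain, eluted 3% HCl, OD 665nm.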

For test [5], the target named is cAMP-dependent protein kinase (PKA) (Homo sapiens, UniProt P22694+P17612+P22612). In words: Inhibition of Protein kinase A. Type of test: protein assay.
For test [6], the target named is T2, Epidermal growth factor receptor (Homo sapiens, UniProt P00533). In words: Inhibit of epidermal growth factor receptor (EGFR).
T2 sequence (P00533 whole entry): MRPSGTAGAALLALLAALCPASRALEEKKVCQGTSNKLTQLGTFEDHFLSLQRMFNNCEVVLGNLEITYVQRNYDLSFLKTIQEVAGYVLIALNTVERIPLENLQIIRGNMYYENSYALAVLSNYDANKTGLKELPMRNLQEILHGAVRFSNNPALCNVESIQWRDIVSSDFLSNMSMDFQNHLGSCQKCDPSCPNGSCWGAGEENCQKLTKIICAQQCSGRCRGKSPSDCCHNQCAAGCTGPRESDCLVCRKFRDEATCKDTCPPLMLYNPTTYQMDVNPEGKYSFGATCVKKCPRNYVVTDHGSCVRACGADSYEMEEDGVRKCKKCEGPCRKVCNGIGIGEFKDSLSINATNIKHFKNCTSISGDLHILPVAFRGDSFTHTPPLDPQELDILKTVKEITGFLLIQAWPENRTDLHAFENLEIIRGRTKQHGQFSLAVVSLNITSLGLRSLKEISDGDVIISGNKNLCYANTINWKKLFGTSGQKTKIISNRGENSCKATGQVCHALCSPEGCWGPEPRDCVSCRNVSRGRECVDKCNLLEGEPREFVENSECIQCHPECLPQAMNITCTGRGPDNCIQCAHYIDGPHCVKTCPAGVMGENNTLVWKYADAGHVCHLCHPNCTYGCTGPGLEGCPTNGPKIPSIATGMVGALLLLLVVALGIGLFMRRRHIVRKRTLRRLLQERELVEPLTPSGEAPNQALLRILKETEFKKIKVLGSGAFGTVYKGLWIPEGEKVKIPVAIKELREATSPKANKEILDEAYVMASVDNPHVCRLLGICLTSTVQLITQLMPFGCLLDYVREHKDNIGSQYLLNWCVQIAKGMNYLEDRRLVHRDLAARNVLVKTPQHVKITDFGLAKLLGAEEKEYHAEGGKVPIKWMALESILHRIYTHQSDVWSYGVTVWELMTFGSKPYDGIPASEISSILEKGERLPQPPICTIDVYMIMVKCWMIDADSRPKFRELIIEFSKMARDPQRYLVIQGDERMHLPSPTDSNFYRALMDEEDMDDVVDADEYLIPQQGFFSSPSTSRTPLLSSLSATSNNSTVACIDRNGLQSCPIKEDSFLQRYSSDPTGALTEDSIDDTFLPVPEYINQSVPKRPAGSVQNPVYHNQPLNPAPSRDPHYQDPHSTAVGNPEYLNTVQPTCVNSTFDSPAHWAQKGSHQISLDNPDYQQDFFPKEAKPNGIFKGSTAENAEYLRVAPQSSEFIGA
Test [7] concerns the target T2, Epidermal growth factor receptor. In words: Inhibition of epidermal growth factor receptor (EGFR) (inactive).

Experimental findings from ChEMBL document CHEMBL1132163 (Bioorg Med Chem Lett, 1999) are described below.

T1 sequence (P06493 whole entry): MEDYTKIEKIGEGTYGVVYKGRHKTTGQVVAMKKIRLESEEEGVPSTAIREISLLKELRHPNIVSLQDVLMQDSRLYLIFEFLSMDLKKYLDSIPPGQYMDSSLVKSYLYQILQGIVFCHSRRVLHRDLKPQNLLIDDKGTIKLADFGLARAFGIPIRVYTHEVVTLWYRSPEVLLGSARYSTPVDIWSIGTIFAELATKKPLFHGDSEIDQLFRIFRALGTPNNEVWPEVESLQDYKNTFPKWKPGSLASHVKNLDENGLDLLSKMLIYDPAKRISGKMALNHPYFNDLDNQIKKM

As to `CCn1cnc2c(Nc3cccc(C#N)c3)nc(NCCO)nc21`, the half-inhibitory concentration (IC50) result in test [1] is “Not Active”.

Molecule `CCn1cnc2c(Nc3ccc(F)cc3)nc(N[C@H]3CC[C@H](N)CC3)nc21` had an IC50 in test [2] of 31 nM.

`CCn1cnc2c(Nc3cccc(F)c3)nc(NCCO)nc21`: in test [2], the concentration for half-maximal inhibition (IC50) was determined as 440 nM.

`CCn1cnc2c(Nc3cccc(C#N)c3)nc(N[C@H]3CC[C@H](O)CC3)nc21` came in with a 50% inhibitory concentration (IC50) in test [2] of 28 nM.

Molecule `CCn1cnc2c(Nc3cccc(OC)c3)nc(N[C@H]3CC[C@@H](N)CC3)nc21` returned an IC50 in test [2] of 340 nM.

Molecule `CCn1cnc2c(Nc3ccc(F)cc3)nc(N[C@@H]3CCCC[C@@H]3N)nc21` displayed a 50% inhibitory concentration (IC50) in test [2] of 150 nM.

In test [2], `CCn1cnc2c(Nc3cccc(C(F)(F)F)c3)nc(NCCN)nc21` showed a 50% inhibitory concentration (IC50) of 700 nM.

In test [2], `CCn1cnc2c(Nc3cccc(F)c3)nc(N[C@H]3CC[C@@H](N)CC3)nc21` returned an IC50 of 350 nM.

In test [2], `CCn1cnc2c(Nc3cccc(C(F)(F)F)c3)nc(N[C@H]3CC[C@H](N)CC3)nc21` showed a 50% inhibitory concentration (IC50) of 140 nM.

`CCn1cnc2c(Nc3ccc(F)cc3)nc(N[C@H]3CC[C@@H](N)CC3)nc21` showed a concentration for half-maximal inhibition (IC50) in test [2] of 100 nM.

In the case of `CCn1cnc2c(Nc3cccc(Cl)c3)nc(NCCN)nc21`, the IC50 was 31500 nM in test [3]; 80 nM in test [2]; 3160 nM in test [4] (Homo sapiens, T-24); 180000 nM in test [5]; over 100000 nM in test [6].

Regarding `CCn1cnc2c(Nc3cccc(F)c3)nc(N[C@@H]3CCCC[C@@H]3N)nc21`, in test [2], 250 nM corresponded to half-maximal inhibition (IC50).

`CCn1cnc2c(Nc3cccc(C(F)(F)F)c3)nc(N[C@H]3CC[C@@H](N)CC3)nc21`: the midpoint of inhibition in test [2], the IC50, lay at 290 nM.

Regarding `CCn1cnc2c(Nc3cccc(F)c3)nc(N[C@H]3CC[C@H](O)CC3)nc21`, the 50% inhibitory concentration (IC50) in test [2] amounted to 32 nM.

Molecule `CCn1cnc2c(Nc3ccc(F)cc3)nc(N[C@H]3CC[C@H](O)CC3)nc21` returned an IC50 in test [2] of 40 nM.

As to `CCn1cnc2c(Nc3cccc(OC)c3)nc(N[C@@H]3CCCC[C@@H]3N)nc21`, the half-inhibitory concentration (IC50) in test [2] worked out at 230 nM.

Molecule `CCn1cnc2c(Nc3cccc(C#N)c3)nc(NCCN)nc21` came in with a concentration for half-maximal inhibition (IC50) in test [2] of 560 nM.

Take `CCn1cnc2c(Nc3ccc(F)cc3)nc(NCCN)nc21` [listing 1 of 2 here]: in test [2], the IC50 amounted to 450 nM.

Turning to `CCn1cnc2c(Nc3cccc(Cl)c3)nc(N3CCCCC3CO)nc21` (stereo not drawn), the half-maximal inhibitory concentration (IC50) worked out at 39 nM in test [2] and 3650 nM in test [4] (Homo sapiens, T-24).

In turn, `CCn1cnc2c(Nc3cccc(C(F)(F)F)c3)nc(N[C@@H]3CCCC[C@@H]3N)nc21` registered an IC50 in test [2] of 310 nM.

In test [2], `CCn1cnc2c(Nc3cccc(OC)c3)nc(N[C@H]3CC[C@H](N)CC3)nc21` registered an IC50 of 160 nM.

Take `CCn1cnc2c(Nc3cccc(C#N)c3)nc(N[C@H]3CC[C@@H](N)CC3)nc21`: in test [2], half-maximal inhibition (IC50) required 350 nM.

In turn, `CCn1cnc2c(Nc3cccc(Cl)c3)nc(N[C@H]3CC[C@@H](O)CC3)nc21` had a concentration for half-maximal inhibition (IC50) in test [4] (Homo sapiens, T-24) of 830 nM.

In test [2], `CCn1cnc2c(Nc3cccc(Cl)c3)nc(N[C@H]3CC[C@H](O)CC3)nc21` returned a half-maximal inhibitory concentration (IC50) of 30 nM.

As for `CCn1cnc2c(Nc3cccc(C#N)c3)nc(N[C@@H]3CCCC[C@@H]3N)nc21`, 350 nM corresponded to half-maximal inhibition in test [2] (IC50).

As to `CCn1cnc2c(Nc3cccc(C(F)(F)F)c3)nc(NCCO)nc21`, in test [1], the half-inhibitory concentration (IC50) entry is recorded as “Not Active”.

For `CCn1cnc2c(Nc3cccc(F)c3)nc(N[C@H]3CC[C@H](N)CC3)nc21`, the half-inhibitory concentration (IC50) in test [2] was 150 nM.

As to `CCn1cnc2c(Nc3cccc(OC)c3)nc(NCCN)nc21`, the half-inhibitory concentration (IC50) was 550 nM in test [2] and 9900 nM in test [4] (Homo sapiens, T-24).

In the case of `CCn1cnc2c(Nc3cccc(Cl)c3)nc(N3CCC[C@@H]3CO)nc21`, the 50% inhibitory concentration (IC50) in test [3] is 38500 nM; in test [2], 80 nM; in test [4] (Homo sapiens, T-24), 6710 nM; in test [5] it was over 500000 nM; in test [7], “Not Active”.

`CCn1cnc2c(Nc3cccc(Cl)c3)nc(NCCO)nc21`: the IC50 came to 330 nM in test [2] and 17500 nM in test [4] (Homo sapiens, T-24).

As to `CCn1cnc2c(Nc3ccc(F)cc3)nc(NCCO)nc21`, in test [2], the 50% inhibitory concentration (IC50) amounted to 380 nM.

`CCn1cnc2c(Nc3cccc(Cl)c3)nc(N[C@H]3CC[C@H](N)CC3)nc21` yielded an IC50 in test [2] of 39 nM.

In test [2], `CCn1cnc2c(Nc3cccc(OC)c3)nc(N[C@H]3CC[C@H](O)CC3)nc21` returned an IC50 of 90 nM.

For the molecule `CCn1cnc2c(Nc3cccc(C(F)(F)F)c3)nc(N[C@H]3CC[C@H](O)CC3)nc21`, half-maximal inhibition in test [2] (IC50) required 28 nM.

Consider `CCn1cnc2c(Nc3cccc(Cl)c3)nc(N[C@H]3CCC[C@@H](N)C3)nc21`, for which the IC50 worked out at 6000 nM in test [3]; 120 nM in test [2]; 1500 nM in test [4] (Homo sapiens, T-24); 150000 nM in test [5].

As for `CCn1cnc2c(Nc3cccc(Cl)c3)nc(N3CCC[C@@H]3CN)nc21`, the IC50 was 41 nM in test [2] and 2350 nM in test [4] (Homo sapiens, T-24).

In turn, `CCn1cnc2c(Nc3ccc(OC)cc3)nc(NCCN)nc21` returned an IC50 in test [2] of 550 nM.

Take `CCn1cnc2c(Nc3cccc(OC)c3)nc(NCCO)nc21`: half-maximal inhibition in test [2] (IC50) required 1000 nM.

For `CCn1cnc2c(Nc3cccc(C#N)c3)nc(N[C@H]3CC[C@H](N)CC3)nc21`, in test [2], the half-maximal inhibitory concentration (IC50) was 85 nM.

As to `CCn1cnc2c(Nc3cccc(F)c3)nc(NCCN)nc21` [listing 1 of 2 here], in test [2], the half-inhibitory concentration (IC50) worked out at 600 nM.

With `CCn1cnc2c(Nc3cccc(C(F)(F)F)c3)nc(NCCN)nc21.Cl`, the half-maximal inhibitory concentration (IC50) in test [3] is 50000 nM; in test [2], 700 nM; in test [4] (Homo sapiens, T-24), 6080 nM; in test [5] it was 500000 nM; in test [6], over 10000 nM.

`CCn1cnc2c(Nc3cccc(F)c3)nc(NCCN)nc21` [listing 2 of 2 here]: the half-inhibitory concentration (IC50) in test [2] was 600 nM; in test [4] (Homo sapiens, T-24) it was 6500 nM.

In the case of `CCn1cnc2c(Nc3ccc(F)cc3)nc(NCCN)nc21` [listing 2 of 2 here], the IC50 in test [2] was determined as 450 nM; in test [4] (Homo sapiens, T-24) it was 8300 nM.

Consider `CCn1cnc2c(Nc3cccc(C#N)c3)nc(NCCN)nc21.Cl`, for which the 50% inhibitory concentration (IC50) in test [3] is 78000 nM; in test [2] it was 560 nM; in test [4] (Homo sapiens, T-24) it was 5240 nM; in test [5], over 500000 nM; in test [6] it was over 10000 nM.

In the case of `CCn1cnc2c(Nc3cccc(Cl)c3)nc(N[C@H]3CC[C@@H](N)CC3)nc21` (stereo in doubt), half-maximal inhibition in test [2] (IC50) required 140 nM.

With `CCn1cnc2c(Nc3cccc(Cl)c3)nc(N[C@@H]3CCCC[C@@H]3N)nc21` (stereo in doubt), in test [2], half-maximal inhibition (IC50) required 31 nM.

For the molecule `CCn1cnc2c(Nc3cccc(Cl)c3)nc(N[C@@H]3CCCC[C@@H]3N)nc21` (stereo in doubt; 12), the concentration for half-maximal inhibition (IC50) stood at 30000 nM in test [3]; 110 nM in test [2]; 1350 nM in test [4] (t-24); 335000 nM in test [5]; 2000 nM in test [6].

On to `CCn1cnc2c(Nc3cccc(Cl)c3)nc(N[C@@H]3CCCC[C@@H]3N)nc21` (stereo in doubt; 13), for which the IC50 turned out to be 13500 nM in test [3]; 25 nM in test [2]; 480 nM in test [4] (t-24); 150000 nM in test [5]; 5100 nM in test [6].

For the molecule `CCn1cnc2c(Nc3cccc(Cl)c3)nc(N[C@H]3CC[C@@H](N)CC3)nc21` (stereo in doubt; 15), the IC50 in test [2] is 39 nM; in test [4] (Homo sapiens, T-24), 540 nM.
